# Laboratory results reported in PMC3783524 (ACS chemical biology, 2013).
# “And” between values parts separate entries of the source, which are not always exact repeats. Equal entries are not always repeated.
# Assays:
# DnaK [1] = target: T1, DnaK (Escherichia coli, UniProt P0A6Y8); assay: Fluorescence polarization, binding of FITC-HLA peptide to DnaK; conditions: FP assay; result in words
# DnaK-DnaJ [2] = target: T2, DnaK-DnaJ (Escherichia coli, UniProt P0A6Y8); assay: DnaJ-stimulated ATPase activity of DnaK; format: biochemical; conditions: result in words
# Procedure, shortened: (§1)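 Purified E. coli DnaK, DnaJ and GrpE (His-tagged, tag removed by TEV) and the synthetic NRLLLTG peptide. DnaK at 0.6 μM unless noted, with co-chaperone at stated levels, in 100 mM Tris-HCl, 20 mM KCl, 6 mM MgCl2, pH 7.4. Test compound added from DMSO stock. Phosphate release read by malachite green adaptation (absorbance 620 nm). Michaelis-Menten fit. Triplicates, three independent experiments.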
# DnaK-peptide = DnaK-peptide (Escherichia coli, UniProt P0A6Y8); assay: Peptide substrate; format: biochemical; conditions: NRLLLTG peptide; result in words
# Procedure, shortened: as §1
# DnaK [3] = target: T1, DnaK; assay: Intrinsic tryptophan fluorescence of DnaK; format: binding
# Procedure, shortened: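 DnaK (5 μM) held in 25 mM HEPES, 10 mM KCl, 5 mM MgCl2, pH 7.5, with 1 mM ADP or ATP and test compound (e.g. 25 or 100 μM). Incubated 30 min at 37 °C in the dark. Excitation 290 nm; emission scanned 300–450 nm or read at 340 nm. Langmuir fit. Triplicate, three independent experiments.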
# DnaK-GrpE [4] = target: T3, DnaK-GrpE (Escherichia coli, UniProt P0A6Y8); assay: GrpE-stimulated ATPase activity of DnaK; format: biochemical; conditions: for Inhibition of the DnaK-GrpE combination (ATPase): result in words
# Procedure, shortened: as §1
# DnaK [5] = target: T1, DnaK; assay: Intrinsic ATPase activity of DnaK alone; format: biochemical; conditions: result in words
# Procedure, shortened: as §1
# DnaK-DnaJ [6] = target: T2, DnaK-DnaJ; assay: Fluorescence-quenching assay, binding of labeled DnaJ to DnaK; conditions: not statistically significant (p = 0.07)
# DnaK [7] = target: T1, DnaK; assay: Fluorescence polarization, binding of FAM-ATP to DnaK; conditions: for Competition with FAM-ATP for binding to DnaK: FP assay, result in words
# Solubility = format: physicochemical; conditions: result in words
# DnaK-GrpE [8] = target: T3, DnaK-GrpE; assay: Fluorescence-quenching assay, physical interaction between DnaK and GrpE; format: binding; conditions: result in words
# DnaK R56A = DnaK R56A (Escherichia coli, UniProt P0A6Y8, R56A); assay: GrpE-stimulation of DnaK mutant R56A, ATPase assay; format: biochemical; conditions: result in words
# GrpE = GrpE (Escherichia coli, UniProt P09372); assay: Isothermal calorimetry, binding to GrpE
# DnaK D233A = DnaK D233A (Escherichia coli, UniProt P0A6Y8, D233A); assay: GrpE-stimulation of DnaK control mutant D233A, ATPase assay; format: biochemical; conditions: identical to wild type
# DnaJ = DnaJ (Escherichia coli, UniProt P08622); assay: Isothermal calorimetry, binding to DnaJ
# DnaK M89A = DnaK M89A (Escherichia coli, UniProt P0A6Y8, M89A); assay: GrpE-stimulation of DnaK mutant M89A, ATPase assay; format: biochemical; conditions: result in words
# [9] = DnaK 5 μM, 25 μM or 100 μM compound
# T2 sequence (P0A6Y8 whole entry): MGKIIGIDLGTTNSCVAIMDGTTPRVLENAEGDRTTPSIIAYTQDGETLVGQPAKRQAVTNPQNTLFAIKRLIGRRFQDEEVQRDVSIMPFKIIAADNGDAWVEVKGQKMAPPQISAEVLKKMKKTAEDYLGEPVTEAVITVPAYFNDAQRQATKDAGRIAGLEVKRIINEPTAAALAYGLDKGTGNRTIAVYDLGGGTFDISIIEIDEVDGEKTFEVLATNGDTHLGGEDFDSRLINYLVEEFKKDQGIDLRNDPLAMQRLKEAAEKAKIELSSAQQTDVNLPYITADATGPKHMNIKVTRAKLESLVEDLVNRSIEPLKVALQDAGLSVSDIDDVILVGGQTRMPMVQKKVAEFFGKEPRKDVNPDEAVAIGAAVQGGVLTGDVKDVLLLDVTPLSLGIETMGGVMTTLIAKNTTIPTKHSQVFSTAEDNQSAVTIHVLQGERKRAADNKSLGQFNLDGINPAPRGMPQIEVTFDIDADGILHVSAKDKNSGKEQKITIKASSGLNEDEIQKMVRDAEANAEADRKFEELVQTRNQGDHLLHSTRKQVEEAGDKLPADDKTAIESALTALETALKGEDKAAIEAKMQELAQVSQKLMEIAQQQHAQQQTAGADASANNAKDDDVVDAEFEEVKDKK
# T1 sequence (P0A6Y8 whole entry): as above
# T3 sequence (P09372 whole entry): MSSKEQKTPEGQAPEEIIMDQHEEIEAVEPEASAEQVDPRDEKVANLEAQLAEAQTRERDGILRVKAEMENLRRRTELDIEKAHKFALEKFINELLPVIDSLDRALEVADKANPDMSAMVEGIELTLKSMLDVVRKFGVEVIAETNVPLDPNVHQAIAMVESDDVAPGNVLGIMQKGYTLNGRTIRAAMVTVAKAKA
# T3 sequence (P0A6Y8 whole entry): as the sequence (P0A6Y8 whole entry) above
# Sequence of DnaK-peptide (P0A6Y8 whole entry): as above
# Sequence of DnaK R56A (P0A6Y8 whole entry R56A): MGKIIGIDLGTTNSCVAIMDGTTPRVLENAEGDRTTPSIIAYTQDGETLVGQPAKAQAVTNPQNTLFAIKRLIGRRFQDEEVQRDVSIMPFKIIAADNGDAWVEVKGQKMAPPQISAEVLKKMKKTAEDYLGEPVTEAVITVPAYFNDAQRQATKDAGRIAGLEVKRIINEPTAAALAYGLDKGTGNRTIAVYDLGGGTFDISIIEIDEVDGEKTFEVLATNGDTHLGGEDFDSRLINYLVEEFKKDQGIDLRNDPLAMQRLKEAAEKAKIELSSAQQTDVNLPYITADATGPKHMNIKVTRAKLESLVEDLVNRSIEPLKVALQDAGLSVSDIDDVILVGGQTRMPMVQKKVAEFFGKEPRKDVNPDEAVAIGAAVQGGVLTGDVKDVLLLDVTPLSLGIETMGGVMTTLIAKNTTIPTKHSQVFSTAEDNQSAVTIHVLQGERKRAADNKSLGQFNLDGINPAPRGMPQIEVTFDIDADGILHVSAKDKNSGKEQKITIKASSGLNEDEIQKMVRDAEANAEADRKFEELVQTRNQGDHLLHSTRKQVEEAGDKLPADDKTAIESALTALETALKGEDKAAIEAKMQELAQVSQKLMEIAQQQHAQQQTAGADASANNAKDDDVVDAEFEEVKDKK
# Sequence of DnaK R56A (P09372 whole entry, further chain): as the sequence (P09372 whole entry) above
# Sequence of DnaJ (P08622 whole entry): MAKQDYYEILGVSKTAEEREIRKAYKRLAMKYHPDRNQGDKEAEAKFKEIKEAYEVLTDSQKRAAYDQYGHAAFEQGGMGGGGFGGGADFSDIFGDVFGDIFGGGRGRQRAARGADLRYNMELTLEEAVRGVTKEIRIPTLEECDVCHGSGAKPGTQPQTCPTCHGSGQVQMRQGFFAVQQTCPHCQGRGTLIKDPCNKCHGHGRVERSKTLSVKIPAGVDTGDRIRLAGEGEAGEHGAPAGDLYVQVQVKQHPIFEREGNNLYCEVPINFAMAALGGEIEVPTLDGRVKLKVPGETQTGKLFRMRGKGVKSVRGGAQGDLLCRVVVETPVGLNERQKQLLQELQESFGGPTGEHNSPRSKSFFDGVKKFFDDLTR
# Sequence of DnaK D233A (P0A6Y8 whole entry D233A): as the sequence (P0A6Y8 whole entry R56A) above, with A56R, D233A counted along it
# Sequence of DnaK D233A (P09372 whole entry, further chain): as the sequence (P09372 whole entry) above
# Sequence of DnaK M89A (P09372 whole entry): as above
# Sequence of DnaK M89A (P0A6Y8 whole entry M89A): as the sequence (P0A6Y8 whole entry R56A) above, with A56R, M89A counted along it
# Sequence of GrpE (P09372 whole entry): as the sequence (P09372 whole entry) above
smiles,measurement,setting,value
"COc1cc(C(=O)NS(=O)(=O)c2ccccc2C)ccc1Cc1cn(C)c2ccc(NC(=O)OC3CCCC3)cc12 [Zaf, zafirlukast]",Effect on apparent affinity of DnaK for FITC-HLA,DnaK [1],enhanced the apparent affinity
same,Inhibition of the DnaK-DnaJ combination (ATPase),DnaK-DnaJ [2],only inhibitors of the DnaK-DnaJ combination
same,Activity against DnaK-peptide substrate combination (ATPase),DnaK-peptide,has activity
same,Kd,"DnaK [3]; Apparent affinity KD for ATP-bound DnaK, ATP-bound DnaK",> 100 µM
same,Kd,"DnaK [3]; Apparent affinity KD for DnaK in the presence of ADP, ADP 1 mM",52 ± 12 µM
same,Decrease of tryptophan fluorescence intensity at 342 nm,DnaK [3]; [9],~ 25%
same,Shift of tryptophan fluorescence peak,DnaK [3]; [9],~ 2 nm
same,Effect on Trp fluorescence in the ATP-bound states,"DnaK [3]; p = 0.06, result in words",no effect
same,IC50,DnaK-GrpE [4],> 200 µM
same,Inhibition of the DnaK-GrpE combination (ATPase),DnaK-GrpE [4],weak or no activity
same,Activity against DnaK alone (intrinsic ATPase),DnaK [5],weak or no activity
same,"Weakening of binding of DnaJ to DnaK, fold",DnaK-DnaJ [6],~ 1.8 fold and ~ 2 fold
same,Competition with FAM-ATP for binding to DnaK,DnaK [7],unable to compete
"CC(=O)O[C@H]1C[C@@H]2CC[C@@H]3[C@H](CC[C@@]4(C)[C@H]3C[C@H]([N+]3(C)CCCCC3)[C@@H]4OC(C)=O)[C@@]2(C)C[C@@H]1[N+]1(C)CCCCC1 [PaBr, pancuronium bromide]",Solubility,Solubility,weakly soluble
same,Inhibition of the DnaK-GrpE combination (ATPase),DnaK-GrpE [4],only inhibitors of the DnaK-GrpE combination
"CCCc1nc2c(C)cc(-c3nc4ccccc4n3C)cc2n1Cc1ccc(-c2ccccc2C(=O)O)cc1 [Tel, telmisartan]",Effect on physical interaction between DnaK and GrpE,DnaK-GrpE [8],no effect
same,Effect on apparent affinity of DnaK for FITC-HLA,DnaK [1],no effect
same,Inhibition of the DnaK-DnaJ combination (ATPase),DnaK-DnaJ [2],little activity
same,Activity against DnaK-peptide substrate combination (ATPase),DnaK-peptide,little activity
same,Ability to block GrpE-stimulation of DnaK R56A,DnaK R56A,resistant
same,Kd,GrpE,> 100 µM
same,"Fold increase in Km of GrpE stimulation, DnaK D233A",DnaK D233A,~ 1.5 fold
same,Inhibition of the DnaK-GrpE combination (ATPase),DnaK-GrpE [4],only inhibitors of the DnaK-GrpE combination
same,"Fold increase in Km of GrpE stimulation, wild type DnaK",DnaK-GrpE [4]; wild type DnaK,~ 1.5 fold
same,Kd,DnaJ,> 100 µM
same,Ability to block GrpE-stimulation of DnaK M89A,DnaK M89A,resistant
same,Activity against DnaK alone (intrinsic ATPase),DnaK [5],little activity
same,Competition with FAM-ATP for binding to DnaK,DnaK [7],interfered with binding
same,"Effect on FAM-ATP binding, fold",DnaK [7]; reduced nucleotide affinity,2 fold
"O=c1c(O)c(-c2cc(O)c(O)c(O)c2)oc2cc(O)cc(O)c12 [Myr, myricetin]",Inhibition of the DnaK-DnaJ combination (ATPase),DnaK-DnaJ [2],only inhibitors of the DnaK-DnaJ combination
